Results reported in publication PMC3351161 (Nucleic Acids Research, 2012).
Residue numbers refer to the chain shown, from its start. Names may count otherwise. Where no end group is shown, it is not given here. [ ]: non-standard residue; d: D form. pT = C[C@@H](OP(=O)(O)O)[C@H](N)C(=O)O

Key:
Mdc1 1-800 = Mdc1 1-800 (UniProt Q14676); experiment: anti-Flag co-IP, anti-Myc blot; conditions: reference: wild type; sites T4
[1] = system: Mdc1–FHA WT and T4A mutant domains; experiment: SILAC pull-down, wild-type versus T4A Mdc1–FHA domain after IR; assay type: binding, human; conditions: IR-treated cells
How it was run: (§1)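 U2OS cells stably carry a doxycycline-inducible, C-terminally Strep-tagged FHA domain (aa 1–154) or empty plasmid. They are SILAC-labelled (Lys0/Arg0, Lys4/Arg6, Lys8/Arg10) in dialyzed FBS, induced 16 h, then given 10 Gy IR for 30 min. Lysis in pH 7.5 Tris/NP-40 buffer with phosphatase and protease inhibitors, Strep-Tactin capture, pooled eluates on 4–20% SDS-PAGE, in-gel trypsin digestion. Analysis by nano-LC Orbitrap Velos MS and MaxQuant (FDR <1%). Read-out is normalized log2 SILAC ratios; 1:1:1 ratios count as background binders.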

Mdc1 FHA domain = Mdc1 FHA domain (UniProt Q14676); experiment: ITC; conditions: reference: non-phosphorylated Thr-4 peptide; sites T4
Mdc1–FHA domain = experiment: Detection of proposed partners in Mdc1–FHA pull-down / co-immunoprecipitation; assay type: binding, human; conditions: for detection in fraction pulled down by Mdc1–FHA domain: mass spectrometry; for detection by western blot in Mdc1–FHA pull-down / co-IP: U2OS, 10 Gy IR or untreated
[2] = system: Strep-tagged Mdc1–FHA domain (amino acids 1–154); experiment: SILAC pull-down of Mdc1–FHA interaction partners, −IR versus +IR; assay type: binding, human; conditions: 10 Gy IR
How it was run: as §1

Mdc1 = Mdc1 (UniProt Q14676); experiment: Strep-Tactin pull-down, SILAC LC-MS/MS; conditions: reference: wild type FHA fragment; sites T4
Mdc1 M-1, 1-124 = Mdc1 M-1, 1-124 (UniProt Q14676); experiment: peptide pull-down of purified GST fragment; conditions: reference: unphosphorylated peptide; sites T4
[3] = target: T1, Mdc1 fragment M-1 (amino acids 1–124), GST fusion (human, UniProt Q14676 1-124); experiment: pull-down
T1 sequence (looked up): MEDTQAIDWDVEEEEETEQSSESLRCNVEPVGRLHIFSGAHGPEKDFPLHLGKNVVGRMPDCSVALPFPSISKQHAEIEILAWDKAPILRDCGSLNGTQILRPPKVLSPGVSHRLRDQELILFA

[4] = system: immunoprecipitated human ATM; experiment: In vitro ATM kinase assay of recombinant Mdc1 fragments; assay type: biochemical; conditions: 0.5 mM ATP, γ-[32P]ATP, 30 min at 30°C, autoradiography
SEC-MALS = target: the molecule itself; experiment: SEC-MALS
[5] = system: Mdc1 Thr-4 / Thr-98 phosphorylation; experiment: MS quantitation of Mdc1–FHA phosphorylation site occupancy; assay type: cell-based, human
Myc-tagged Mdc1 (1–800) = experiment: Co-immunoprecipitation of Flag- and Myc-tagged Mdc1; assay type: cell-based, human; conditions: transiently transfected 293T cells, anti-Flag IP, anti-Myc immunoblot
How it was run: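 Human Mdc1 residues 1–800, C-terminally tagged with HA/FLAG or Myc, in a pcDNA3.1(+) vector. HEK 293T cells grown in D-MEM with 10% FCS and streptomycin/penicillin (100 U/ml). Transfected with FuGene 6 or calcium phosphate. Immunoprecipitation on anti-FLAG M2 affinity gel; Myc-tagged partner detected by immunoblot with rabbit polyclonal c-Myc antibody.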

Mdc1, sequence (Q14676 1-154 T4A): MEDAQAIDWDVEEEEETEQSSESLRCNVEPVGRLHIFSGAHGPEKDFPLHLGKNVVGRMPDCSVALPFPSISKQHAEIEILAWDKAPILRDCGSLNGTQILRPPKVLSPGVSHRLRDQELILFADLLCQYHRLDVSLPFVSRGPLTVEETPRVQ

In the case of Mdc1 1-800 (from UniProt Q14676) T4A, the “binding against the reference” value (Mdc1 1-800) is reported as “weaker”.

With “MDC1: endogenous Mdc1 as interaction partner of its own FHA domain” the “interaction with wild-type compared to T4A FHA domain (in words)” value [1] was “interacts with the wild-type fragment”.

For “Mdc1 Thr-4 motif peptide (from UniProt Q14676) pThr-4 peptide”, the “binding against the reference” value (Mdc1 FHA domain) was “stronger”.

For “ATM: ataxia telangiectasia-mutated kinase”, the “detection in fraction pulled down by Mdc1–FHA domain” value (from here on “detection in fraction pulled down”) (Mdc1–FHA domain) was “could not detect peptides” and the “detection by western blot in Mdc1–FHA pull-down / co-IP” value (Mdc1–FHA domain) was “unable to detect”.

For “DDB1- and Cul4-associated factor 1 [DCAF1]”, the “decrease of interaction with the MDC1–FHA domain in the presence of DNA damage” value [2] was over 2.5 fold.

In the case of “Mdc1 1-154 (from UniProt Q14676) T4A FHA fragment”, the “binding against the reference” value (Mdc1) is reported as “weaker”.

With Chk2: DNA damage kinase the “detection in fraction pulled down” value (Mdc1–FHA domain) was “could not detect peptides” and the “detection by western blot in Mdc1–FHA pull-down / co-IP” value (Mdc1–FHA domain) was “unable to detect”.

In the case of DNA damage binding protein 1 [DDB1], the “decrease of interaction with the MDC1–FHA domain in the presence of DNA damage” value [2] is reported as over 2.5 fold.

“Mdc1 1-12 (from UniProt Q14676) pThr-4 peptide” was tested, and the “binding against the reference” value (Mdc1 M-1, 1-124) was “stronger”.

B1: Rad51: repair protein (protein)
chain: MAMQMQLEANADTSVEEESFGPQPISRLEQCGINANDVKKLEEAGFHTVEAVAYAPKKELINIKGISEAKADKILAEAAKLVPMGFTTATEFHQRRSEIIQITTGSKELDKLLQGGIETGSITEMFGEFRTGKTQICHTLAVTCQLPIDRGGGEGKAMYIDTEGTFRPERLLAVAERYGLSGSDVLDNVAYARAFNTDHQTQLLYQASAMMVESRYALLIVDSATALYRTDYSGRGELSARQMHLARFLRMLLRLADEFGVAVVITNQVVAQVDGAAMFAADPKKPIGGNIIAHASTTRLYLRKGRGETRICKIYDSPCLPEAEAMFAINADGVGDAKD
For B1, the “detection in fraction pulled down” value (Mdc1–FHA domain) was “could not detect peptides”.

MED[pT]QAIDWDVE (peptide, UniProt Q14676 1-12, looked up): binds [3].

B2: M-1: GST-fusion Mdc1 fragment M-1 (amino acids 1–124) (protein, UniProt Q14676 1-124, looked up, fragment)
chain: T1 sequence (looked up)
modifications: GST fusion
In the case of B2, the “phosphorylation by ATM in vitro” value [4] is reported as “ATM only phosphorylated fragment M-1 (amino acids 1–124) and fragment M-4 (amino acids 531–770)”.

B3: M-1 T4A: M-1 point mutation altering Thr-4 to Ala (protein, UniProt Q14676 1-124, looked up, variant T4A)
chain: T1 sequence (looked up) with T4A
modifications: GST fusion
With B3 the “phosphorylation by ATM in vitro” value [4] was “could no longer be phosphorylated by ATM in vitro”.

B4: wild-type Mdc1–FHA (27–138) (domain or fragment, human, UniProt Q14676 27-138, looked up)
chain: NVEPVGRLHIFSGAHGPEKDFPLHLGKNVVGRMPDCSVALPFPSISKQHAEIEILAWDKAPILRDCGSLNGTQILRPPKVLSPGVSHRLRDQELILFADLLCQYHRLDVSLP
With B4 the “stoichiometry N” value (SEC-MALS) was 2.

B5: Mdc1-FHA domain: C-terminally Strep-tagged Mdc1-FHA domain (amino acids 1–154) (protein)
chain: B4 chain
modifications: left off: GST, end not stated, cleaved
B5 was tested, and the Thr-98 phosphorylation ([5]; MS of tryptic peptide) was “no phosphorylated form was evident”, the “occupancy rate of phosphorylated Thr-4, after irradiation” value ([5]; SILAC and extracted ion chromatogram quantitation, after irradiation) was 61.5% and the “occupancy rate of phosphorylated Thr-4, before irradiation” value ([5]; SILAC and extracted ion chromatogram quantitation, not irradiated) was 18.6%.

B6: Mdc1 (1–800) R58A: FHA domain R58A mutant of Mdc1 (1–800) (protein, UniProt Q14676 1-800, looked up, variant R58A)
chain: MEDTQAIDWDVEEEEETEQSSESLRCNVEPVGRLHIFSGAHGPEKDFPLHLGKNVVGAMPDCSVALPFPSISKQHAEIEILAWDKAPILRDCGSLNGTQILRPPKVLSPGVSHRLRDQELILFADLLCQYHRLDVSLPFVSRGPLTVEETPRVQGETQPQRLLLAEDSEEEVDFLSERRMVKKSRTTSSSVIVPESDEEGHSPVLGGLGPPFAFNLNSDTDVEEGQQPATEEASSAARRGATVEAKQSEAEVVTEIQLEKDQPLVKERDNDTKVKRGAGNGVVPAGVILERSQPPGEDSDTDVDDDSRPPGRPAEVHLERAQPFGFIDSDTDAEEERIPATPVVIPMKKRKIFHGVGTRGPGAPGLAHLQESQAGSDTDVEEGKAPQAVPLEKSQASMVINSDTDDEEEVSAALTLAHLKESQPAIWNRDAEEDMPQRVVLLQRSQTTTERDSDTDVEEEELPVENREAVLKDHTKIRALVRAHSEKDQPPFGDSDDSVEADKSSPGIHLERSQASTTVDINTQVEKEVPPGSAIIHIKKHQVSVEGTNQTDVKAVGGPAKLLVVSLEEAWPLHGDCETDAEEGTSLTASVVADVRKSQLPAEGDAGAEWAAAVLKQERAHEVGAQGGPPVAQVEQDLPISRENLTDLVVDTDTLGESTQPQREGAQVPTGREREQHVGGTKDSEDNYGDSEDLDLQATQCFLENQGLEAVQSMEDEPTQAFMLTPPQELGPSHCSFQTTGTLDEPWEVLATQPFCLRESEDSETQPFDTHLEAYGPCLSPPRAIPGDQHPESPVHTEPM
B6 was tested, and the “interaction of Flag-tagged with Myc-tagged Mdc1 (1–800)” value (“interaction of Flag-tagged” below) (Myc-tagged Mdc1 (1–800)) was “significant reduction of the interaction”.

B7: Mdc1 (1–800) concomitant mutation of both the FHA domain and Thr-4: T4A/R58A mutant of Mdc1 (1–800) (protein, UniProt Q14676 1-800, looked up, variant T4A R58A)
chain: B6 chain with T4A
In the case of B7, the “interaction of Flag-tagged” value (Myc-tagged Mdc1 (1–800)) is reported as “complete loss of binding”.

B8: Mdc1 (1–800) T4A: T4A mutant of Mdc1 (1–800) (protein, UniProt Q14676 1-800, looked up, variant T4A)
chain: B6 chain with T4A, A58R
With B8 the “interaction of Flag-tagged” value (Myc-tagged Mdc1 (1–800)) was “significant reduction of the interaction”.

B9: M-4: GST-fusion Mdc1 fragment M-4 (amino acids 531–770) (protein, UniProt Q14676 531-770, looked up, fragment)
chain: PGSAIIHIKKHQVSVEGTNQTDVKAVGGPAKLLVVSLEEAWPLHGDCETDAEEGTSLTASVVADVRKSQLPAEGDAGAEWAAAVLKQERAHEVGAQGGPPVAQVEQDLPISRENLTDLVVDTDTLGESTQPQREGAQVPTGREREQHVGGTKDSEDNYGDSEDLDLQATQCFLENQGLEAVQSMEDEPTQAFMLTPPQELGPSHCSFQTTGTLDEPWEVLATQPFCLRESEDSETQPFDT
modifications: GST fusion
With B9 the “phosphorylation by ATM in vitro” value [4] was “ATM only phosphorylated fragment M-1 (amino acids 1–124) and fragment M-4 (amino acids 531–770)”.

B10: RNF95: uncharacterized RING-finger domain protein (protein)
chain: MATSAPLRSLEEEVTCSICLDYLRDPVTIDCGHVFCRSCTTDVRPISGSRPVCPLCKKPFKKENIRPVWQLASLVENIERLKVDKGRQPGEVTREQQDAKLCERHREKLHYYCEDDGKLLCVMCRESREHRPHTAVLMEKAAQPHREKILNHLSTLRRDRDKIQGFQAKGEADILAALKKLQDQRQYIVAEFEQGHQFLREREEHLLEQLAKLEQELTEGREKFKSRGVGELARLALVISELEGKAQQPAAELMQDTRDFLNRYPRKKFWVGKPIARVVKKKTGEFSDKLLSLQRGLREFQGKLLRDLEYKTVSVTLDPQSASGYLQLSEDWKCVTYTSLYKSAYLHPQQFDCEPGVLGSKGFTWGKVYWEVEVEREGWSEDEEEGDEEEEGEEEEEEEEAGYGDGYDDWETDEDEESLGDEEEEEEEEEEEVLESCMVGVARDSVKRKGDLSLRPEDGVWALRLSSSGIWANTSPEAELFPALRPRRVGIALDYEGGTVTFTNAESQELIYTFTATFTRRLVPFLWLKWPGTRLLLRP
In the case of B10, the “interaction with wild-type compared to T4A FHA domain (in words)” value [1] is reported as “significantly increased in the wild-type compared to T4A FHA domain expressing cells”.
